Assay results from PMC5598417 (Toxicology Reports, 2014).

Tests used:
MA-10 cells [1] = test: Expression of steroidogenic genes in MA-10 cells; type: cell-based, murine; details: 6-h exposure; conazole 10 μM
MA-10 cells [2] = test: Reactive oxygen species assay; type: cell-based, murine; details: for ROS formation compared with vehicle-treated control cells: 100 μM, 48-h exposure
Method in brief: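 MA-10 cells seeded at 7.5 × 10^4 cells/well in gelatin-coated plates 24 h beforehand, loaded with H2-DCFDA (10 μM, 2 h, 37 °C), then washed twice in warm PBS. Exposure to 0.01–100 μM in serum-free, phenol red-free DMEM/F-12 (≤0.1% DMSO) for up to 48 h. Fluorescence read at 485/530 nm at 0, 1, 24 and 48 h and expressed as % of time-matched control. Positive controls were H2O2 20 mM (1 h) and rotenone 100 μM (24/48 h). Three independent experiments, quadruplicates.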

[3] = humans; cited from earlier work
MA-10 cells [4] = test: Basal testosterone secretion by MA-10 Leydig cells; type: cell-based, murine; details: for decrease of basal T secretion compared with vehicle-treated control cells: 10 μM; for decrease of basal T secretion compared with vehicle-treated control cells / T secretion, concentration curves without LH: 48 h; for T secretion, concentration curves without LH: SU10603 0.05-1 μM, FLUS or TEBU 0.3-10 μM, Supplementary Fig. 1; for T secretion by MA-10 cells compared with vehicle-control: basal T secretion, conazole 10 μM
androgen receptor (AR) = target: T1, androgen receptor (AR) (Homo sapiens, UniProt P10275); type: cell-based; details: BMR25%FLUT/BMR25%FLUT conazole
T1 sequence (P10275 1-920): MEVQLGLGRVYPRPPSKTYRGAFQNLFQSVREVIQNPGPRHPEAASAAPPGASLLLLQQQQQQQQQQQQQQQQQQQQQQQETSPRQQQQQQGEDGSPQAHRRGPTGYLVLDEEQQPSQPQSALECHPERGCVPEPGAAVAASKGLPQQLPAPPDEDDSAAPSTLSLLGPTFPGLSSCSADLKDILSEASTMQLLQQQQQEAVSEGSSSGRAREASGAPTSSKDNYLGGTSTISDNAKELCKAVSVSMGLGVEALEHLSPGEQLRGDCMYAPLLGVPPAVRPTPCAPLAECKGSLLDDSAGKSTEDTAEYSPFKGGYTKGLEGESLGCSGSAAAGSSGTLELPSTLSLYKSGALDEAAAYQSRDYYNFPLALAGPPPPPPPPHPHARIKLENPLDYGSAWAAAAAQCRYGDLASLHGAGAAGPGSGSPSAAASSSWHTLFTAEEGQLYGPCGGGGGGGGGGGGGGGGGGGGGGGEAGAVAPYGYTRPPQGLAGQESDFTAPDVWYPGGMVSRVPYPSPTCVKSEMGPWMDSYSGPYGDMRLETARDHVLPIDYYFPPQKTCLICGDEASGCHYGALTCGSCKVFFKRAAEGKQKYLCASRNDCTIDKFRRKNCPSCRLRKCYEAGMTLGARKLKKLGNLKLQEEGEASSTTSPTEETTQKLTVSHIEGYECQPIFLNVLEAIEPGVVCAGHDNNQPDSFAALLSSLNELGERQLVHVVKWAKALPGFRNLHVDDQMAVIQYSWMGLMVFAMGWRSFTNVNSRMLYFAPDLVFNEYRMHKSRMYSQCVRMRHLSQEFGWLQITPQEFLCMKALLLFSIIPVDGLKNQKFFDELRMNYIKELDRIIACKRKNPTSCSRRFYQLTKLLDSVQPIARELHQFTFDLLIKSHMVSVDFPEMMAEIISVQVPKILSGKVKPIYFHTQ

MA-10 cells [5] = test: Expression of cholesterol biosynthesis genes in MA-10 cells; type: cell-based, murine; details: 6-h exposure; cAMP 100 μM, conazole 10 μM
MA-10 cells [6] = test: LH-induced testosterone secretion by MA-10 Leydig cells; type: cell-based, murine; details: read-out: IC50 of T secretion inhibition in combination with LH; LH 10 ng/mL; 48-h exposure
[7] = cited from earlier work

CC(C1CC1)C(O)(Cn1cncn1)c1ccc(Cl)cc1 (centres unmarked) [CYPRO, Cyproconazole]
gene expression of five steroidogenic genes (StAR, Cyp11A1, Cyp17A1, 3β-HSD1, 17β-HSD3) (MA-10 cells [1]): did not significantly affect
ROS formation compared with vehicle-treated control cells (MA-10 cells [2]): did not significantly change

OC(Cn1cncn1)(Cn1cncn1)c1ccc(F)cc1F [FLUC, Fluconazole, reference compound]
ROS formation compared with vehicle-treated control cells (MA-10 cells [2]): did not significantly change
Tmax [3]: approximately 2 h

C[Si](Cn1cncn1)(c1ccc(F)cc1)c1ccc(F)cc1 [FLUS, Flusilazole]
decrease of basal T secretion compared with vehicle-treated control cells (MA-10 cells [4]): more than 50%
T secretion, concentration curves without LH (MA-10 cells [4]): concentration-dependently inhibited T secretion
gene expression of five steroidogenic genes (StAR, Cyp11A1, Cyp17A1, 3β-HSD1, 17β-HSD3) (MA-10 cells [1]): did not significantly affect
ROS formation compared with vehicle-treated control cells (MA-10 cells [2]): 1.2 fold

CCCCC(O)(Cn1cncn1)c1ccc(Cl)cc1Cl (centres unmarked) [HEXA, Hexaconazole]
decrease of basal T secretion compared with vehicle-treated control cells (MA-10 cells [4]): more than 50%
T secretion by MA-10 cells compared with vehicle-control (MA-10 cells [4]; 48-h exposure): 36%
ROS formation compared with vehicle-treated control cells (MA-10 cells [2]): 1.2 fold
REP (relative effect potency as compared to flutamide) (androgen receptor (AR)): 0.26

CCCCC(C#N)(Cn1cncn1)c1ccc(Cl)cc1 (centres unmarked) [MYC, Myclobutanil]
ROS formation compared with vehicle-treated control cells (MA-10 cells [2]): did not significantly change

CCCC(Cn1cncn1)c1ccc(Cl)cc1Cl (centres unmarked) [PEN, Penconazole]
ROS formation compared with vehicle-treated control cells (MA-10 cells [2]): did not significantly change

CCCN(CCOc1c(Cl)cc(Cl)cc1Cl)C(=O)n1ccnc1 [PRO, Prochloraz]
decrease of basal T secretion compared with vehicle-treated control cells (MA-10 cells [4]): more than 50%
T secretion by MA-10 cells compared with vehicle-control (MA-10 cells [4]; 48-h exposure): 23%
gene expression of five steroidogenic genes (StAR, Cyp11A1, Cyp17A1, 3β-HSD1, 17β-HSD3) (MA-10 cells [1]): did not significantly affect
gene expression of Cyp51 in comparison with vehicle-treated cells (MA-10 cells [5]): 1.7 fold
gene expression of HMG-CoA red in comparison with vehicle-treated cells (MA-10 cells [5]): 1.9 fold
ROS formation compared with vehicle-treated control cells (MA-10 cells [2]): 1.3 fold

O=C1c2cc(Cl)ccc2CCC1c1cccnc1 (centres unmarked) [SU10603, reference compound]
decrease of T secretion compared to vehicle-treated cells (MA-10 cells [4]; SU10603 1 μM, 48-h exposure): 82%
T secretion, concentration curves without LH (MA-10 cells [4]): concentration-dependently inhibited T secretion
IC50 (MA-10 cells [6]): 500 nM

CC(C)(C)C(O)(CCc1ccc(Cl)cc1)Cn1cncn1 (centres unmarked) [TEBU, Tebuconazole]
decrease of basal T secretion compared with vehicle-treated control cells (MA-10 cells [4]): more than 50%
T secretion, concentration curves without LH (MA-10 cells [4]): concentration-dependently inhibited T secretion
gene expression of five steroidogenic genes (StAR, Cyp11A1, Cyp17A1, 3β-HSD1, 17β-HSD3) (MA-10 cells [1]): did not significantly affect
gene expression of Por in comparison with vehicle-treated cells (MA-10 cells [5]): 0.8 fold
ROS formation compared with vehicle-treated control cells (MA-10 cells [2]): 1.4 fold
elimination half-life in soil [7]: approximately 800 days

CC(C)(C)C(=O)C(Oc1ccc(Cl)cc1)n1cncn1 (centres unmarked) [TRIA, Triadimefon]
ROS formation compared with vehicle-treated control cells (MA-10 cells [2]): did not significantly change

CC1(C)CCC(=Cc2ccc(Cl)cc2)C1(O)Cn1cncn1 (centres unmarked) [TRIT, Triticonazole]
decrease of basal T secretion compared with vehicle-treated control cells (MA-10 cells [4]): more than 50%
T secretion by MA-10 cells compared with vehicle-control (MA-10 cells [4]; 48-h exposure): 44%
ROS formation compared with vehicle-treated control cells (MA-10 cells [2]): did not significantly change
REP (relative effect potency as compared to flutamide) (androgen receptor (AR)): 0.25

C=C(C)[C@H]1Cc2c(ccc3c2O[C@@H]2COc4cc(OC)c(OC)cc4[C@@H]2C3=O)O1 [rotenone, reference compound]
ROS production, % of the control (MA-10 cells [2]; rotenone 100 μM, 48 h): 158 ± 18%
